Assays:
[1] = molecular target: T1, ATP-dependent translocase ABCB1 (Homo sapiens, UniProt P08183); experiment: Inhibition of ABCB1 in human KBV1 cells assessed as reduction in Calcein-AM dye efflux 1 uM by FACS analysis; type: cell-based; details: kbv1, 1 µM
Procedure, shortened: (§1)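 Trypsinized cells were resuspended in IMDM with 5% FCS. Calcein-AM was added to 3 × 10^5 cells in 4 mL IMDM, with or without 1 μM test compound or 3 μM tariquidar. Intracellular calcein fluorescence was read immediately by flow cytometry, with the drug-sensitive parental line run in parallel.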

[2] = molecular target: T1, ATP-dependent translocase ABCB1; experiment: Inhibition of human ABCB1-mediated efflux transfected in HEK293 cells assessed as accumulation of fluorescent dye by calcein-AM dye based FACS analysis; type: cell-based
Procedure, shortened: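 The HEK293 cells, transfected with human ABCB1 (parental HEK293 as control), were trypsinized and resuspended in IMDM with 5% FCS. Calcein-AM was added to 3 × 10^5 cells in 4 mL, with or without test compound (single 1 μM or a concentration series) or 3 μM tariquidar. Fluorescence was read immediately by flow cytometry. Results are the mean ± SEM of at least three experiments.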

[3] = molecular target: T1, ATP-dependent translocase ABCB1; experiment: Inhibition of human ABCB1 transfected in HEK293 cells assessed as potentiation of doxorubicin-induced cytotoxicity by measuring doxorubicin resistance ratio at 50 nM after 72 hrs by CCK8 assay relative to parental HEK293 cells (reference value: 96); type: cell-based; details: hek293, 72 h, 0.05 µM
[4] = molecular target: T1, ATP-dependent translocase ABCB1; experiment: Inhibition of human ABCB1 transfected in HEK293 cells assessed as potentiation of doxorubicin-induced cytotoxicity by measuring doxorubicin resistance ratio at 200 nM after 72 hrs by CCK8 assay relative to parental HEK293 cells (reference value: 96); type: cell-based; details: hek293, 72 h, 0.2 µM
[5] = molecular target: T1, ATP-dependent translocase ABCB1; experiment: Inhibition of human ABCB1 transfected in HEK293 cells assessed as potentiation of doxorubicin-induced cytotoxicity by measuring doxorubicin resistance ratio at 500 nM after 72 hrs by CCK8 assay relative to parental HEK293 cells (reference value: 96); type: cell-based; details: hek293, 72 h, 0.5 µM
[6] = molecular target: Multidrug resistance-associated protein 1 (Homo sapiens, UniProt P33527); experiment: Inhibition of human ABCC1 transfected in HEK293 cells assessed as potentiation of etoposide-induced cytotoxicity by measuring etoposide resistance ratio at 500 nM after 72 hrs by CCK8 assay relative to parental HEK293 cells (reference value: 350); type: cell-based; details: hek293, 72 h, 0.5 µM
Sequence of Multidrug resistance-associated protein 1 (P33527 whole entry): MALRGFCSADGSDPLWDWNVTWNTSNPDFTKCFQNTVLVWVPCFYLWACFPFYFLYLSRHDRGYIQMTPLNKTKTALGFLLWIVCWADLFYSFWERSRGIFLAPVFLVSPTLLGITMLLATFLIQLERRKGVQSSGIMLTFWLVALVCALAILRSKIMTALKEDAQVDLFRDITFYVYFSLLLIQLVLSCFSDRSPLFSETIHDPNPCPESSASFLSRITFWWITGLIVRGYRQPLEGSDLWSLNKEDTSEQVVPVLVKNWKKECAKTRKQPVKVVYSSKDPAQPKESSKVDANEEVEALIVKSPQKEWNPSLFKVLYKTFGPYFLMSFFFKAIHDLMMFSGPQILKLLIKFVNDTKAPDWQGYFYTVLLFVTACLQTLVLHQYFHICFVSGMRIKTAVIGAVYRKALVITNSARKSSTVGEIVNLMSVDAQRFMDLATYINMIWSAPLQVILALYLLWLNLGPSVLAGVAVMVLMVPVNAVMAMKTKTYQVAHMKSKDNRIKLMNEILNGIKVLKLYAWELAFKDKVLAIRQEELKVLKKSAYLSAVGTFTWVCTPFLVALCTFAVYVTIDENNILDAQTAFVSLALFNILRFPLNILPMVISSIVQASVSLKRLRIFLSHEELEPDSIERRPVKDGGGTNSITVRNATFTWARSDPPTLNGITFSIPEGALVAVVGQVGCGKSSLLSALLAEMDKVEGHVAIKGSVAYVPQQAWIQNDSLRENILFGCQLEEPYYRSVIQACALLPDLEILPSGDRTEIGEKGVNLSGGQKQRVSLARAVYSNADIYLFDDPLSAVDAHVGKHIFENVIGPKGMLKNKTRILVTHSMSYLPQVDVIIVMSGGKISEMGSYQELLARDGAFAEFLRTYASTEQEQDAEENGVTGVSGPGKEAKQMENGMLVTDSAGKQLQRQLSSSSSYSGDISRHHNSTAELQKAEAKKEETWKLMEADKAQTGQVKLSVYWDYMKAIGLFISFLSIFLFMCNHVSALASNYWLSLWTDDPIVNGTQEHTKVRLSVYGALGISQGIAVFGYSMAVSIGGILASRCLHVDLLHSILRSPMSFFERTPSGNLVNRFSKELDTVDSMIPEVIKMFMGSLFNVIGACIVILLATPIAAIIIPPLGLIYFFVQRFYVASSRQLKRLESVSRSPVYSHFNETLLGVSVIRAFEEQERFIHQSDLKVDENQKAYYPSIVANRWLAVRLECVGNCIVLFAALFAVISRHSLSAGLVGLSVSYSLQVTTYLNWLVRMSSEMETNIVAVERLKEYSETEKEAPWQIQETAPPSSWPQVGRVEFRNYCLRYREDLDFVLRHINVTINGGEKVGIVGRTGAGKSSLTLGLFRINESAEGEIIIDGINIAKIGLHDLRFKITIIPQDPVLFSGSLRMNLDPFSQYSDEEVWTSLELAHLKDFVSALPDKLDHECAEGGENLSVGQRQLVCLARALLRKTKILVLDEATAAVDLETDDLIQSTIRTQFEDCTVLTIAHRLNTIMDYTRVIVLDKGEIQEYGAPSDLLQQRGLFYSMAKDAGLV

[7] = molecular target: T1, ATP-dependent translocase ABCB1; experiment: Inhibition of ABCB1 in human NCI-ADR-RES cells assessed as reduction of calcein efflux at 1 uM by -based FACS analysis; type: cell-based; procedure, shortened: as §1
[8] = molecular target: T1, ATP-dependent translocase ABCB1; experiment: Inhibition of ABCB1 in human KBV1 cells assessed as potentiation of doxorubicin-induced cytotoxicity by measuring doxorubicin resistance ratio at 100 nM after 72 hrs by MTT assay relative to parental KB-3-1 cells (reference value: 34); type: cell-based; details: kbv1, 72 h, 0.1 µM
Procedure, shortened: (§2)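 Cells were kept in drug-free DMEM with 10% FCS for 7 days before assay, then plated at 5000 cells/well for 24 h. Drug at various concentrations was added with a nontoxic fixed level of modulator for 72 h, and the read-out was MTT. IC50 came from fitted curves (≥3 experiments). RR = IC50 of the resistant line / IC50 of the parental line.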

[9] = molecular target: T1, ATP-dependent translocase ABCB1; experiment: Inhibition of ABCB1 in human KBV1 cells assessed as potentiation of doxorubicin-induced cytotoxicity by measuring doxorubicin resistance ratio at 50 nM after 72 hrs by MTT assay relative to parental KB-3-1 cells (reference value: 34); type: cell-based; details: kbv1, 72 h, 0.05 µM; procedure, shortened: as §2
[10] = molecular target: T1, ATP-dependent translocase ABCB1; experiment: Inhibition of ABCB1 in human KBV1 cells assessed as potentiation of colchicine-induced cytotoxicity by measuring colchicine resistance ratio at 50 nM after 72 hrs by MTT assay relative to parental KB-3-1 cells (reference value: 55); type: cell-based; details: kbv1, 72 h, 0.05 µM; procedure, shortened: as §2
[11] = molecular target: T1, ATP-dependent translocase ABCB1; experiment: Inhibition of ABCB1 in human KBV1 cells assessed as potentiation of vincristine-induced cytotoxicity by measuring vincristine resistance ratio at 500 nM after 72 hrs by MTT assay relative to parental KB-3-1 cells (reference value: 356); type: cell-based; details: kbv1, 72 h, 0.5 µM; procedure, shortened: as §2
[12] = molecular target: T1, ATP-dependent translocase ABCB1; experiment: Inhibition of ABCB1 in human NCI-ADR-RES cells assessed as potentiation of doxorubicin-induced cytotoxicity by measuring doxorubicin resistance ratio at 500 nM after 72 hrs by MTT assay relative to parental OVCAR8 cells (reference value: 46); type: cell-based; details: ovcar-8, 72 h, 0.5 µM; procedure, shortened: as §2
[13] = molecular target: T1, ATP-dependent translocase ABCB1; experiment: Inhibition of ABCB1 in human NCI-ADR-RES cells assessed as potentiation of colchicine-induced cytotoxicity by measuring colchicine resistance ratio at 200 nM after 72 hrs by MTT assay relative to parental OVCAR8 cells (reference value: 59); type: cell-based; details: ovcar-8, 72 h, 0.2 µM; procedure, shortened: as §2
[14] = molecular target: T1, ATP-dependent translocase ABCB1; experiment: Inhibition of ABCB1 in human NCI-ADR-RES cells assessed as potentiation of vincristine-induced cytotoxicity by measuring vincristine resistance ratio at 200 nM after 72 hrs by MTT assay relative to parental OVCAR8 cells (reference value: 435); type: cell-based; details: ovcar-8, 72 h, 0.2 µM; procedure, shortened: as §2
[15] = molecular target: T1, ATP-dependent translocase ABCB1; experiment: Inhibition of ABCB1 in human NCI-ADR-RES cells assessed as potentiation of vincristine-induced cytotoxicity by measuring vincristine resistance ratio at 100 nM after 72 hrs by MTT assay relative to parental OVCAR8 cells (reference value: 435); type: cell-based; details: ovcar-8, 72 h, 0.1 µM; procedure, shortened: as §2
KB 3-1 [16] = experiment: Induction of apoptosis in human KB-3-1 cells assessed as late apoptotic cells at 1 uM after 48 hrs by Annexin V-FITC/propidium iodide staining based FACS analysis (reference value: 5.8%); type: functional
KB-V1 [17] = experiment: Induction of apoptosis in human KBV1 cells assessed as early apoptotic cells at 1 uM after 48 hrs by Annexin V-FITC/propidium iodide staining based FACS analysis (reference value: 5.3%); type: functional
KB-V1 [18] = experiment: Induction of apoptosis in human KBV1 cells assessed as necrotic cells at 1 uM after 48 hrs by Annexin V-FITC/propidium iodide staining based FACS analysis (reference value: 1%); type: functional
KB 3-1 [19] = experiment: Potentiation of colchicine-induced apoptosis in human KB-3-1 cells assessed as late apoptotic cells at 1 uM after 48 hrs by Annexin V-FITC/propidium iodide staining based FACS analysis (reference value: 25.7%); type: functional
KB 3-1 [20] = experiment: Potentiation of colchicine-induced apoptosis in human KB-3-1 cells assessed as necrotic cells at 1 uM after 48 hrs by Annexin V-FITC/propidium iodide staining based FACS analysis (reference value: 4.9%); type: functional
ABCB1 (P-glycoprotein) = ABCB1 (P-glycoprotein) (Homo sapiens, UniProt P08183); experiment: Induction of Vanadate-sensitive ABCB1 (unknown origin) assessed as increase in ATPase activity up to 1 uM by Pgp-glo assay relative to control; details: read-out: FC
Sequence of ABCB1 (P-glycoprotein) (P08183 whole entry): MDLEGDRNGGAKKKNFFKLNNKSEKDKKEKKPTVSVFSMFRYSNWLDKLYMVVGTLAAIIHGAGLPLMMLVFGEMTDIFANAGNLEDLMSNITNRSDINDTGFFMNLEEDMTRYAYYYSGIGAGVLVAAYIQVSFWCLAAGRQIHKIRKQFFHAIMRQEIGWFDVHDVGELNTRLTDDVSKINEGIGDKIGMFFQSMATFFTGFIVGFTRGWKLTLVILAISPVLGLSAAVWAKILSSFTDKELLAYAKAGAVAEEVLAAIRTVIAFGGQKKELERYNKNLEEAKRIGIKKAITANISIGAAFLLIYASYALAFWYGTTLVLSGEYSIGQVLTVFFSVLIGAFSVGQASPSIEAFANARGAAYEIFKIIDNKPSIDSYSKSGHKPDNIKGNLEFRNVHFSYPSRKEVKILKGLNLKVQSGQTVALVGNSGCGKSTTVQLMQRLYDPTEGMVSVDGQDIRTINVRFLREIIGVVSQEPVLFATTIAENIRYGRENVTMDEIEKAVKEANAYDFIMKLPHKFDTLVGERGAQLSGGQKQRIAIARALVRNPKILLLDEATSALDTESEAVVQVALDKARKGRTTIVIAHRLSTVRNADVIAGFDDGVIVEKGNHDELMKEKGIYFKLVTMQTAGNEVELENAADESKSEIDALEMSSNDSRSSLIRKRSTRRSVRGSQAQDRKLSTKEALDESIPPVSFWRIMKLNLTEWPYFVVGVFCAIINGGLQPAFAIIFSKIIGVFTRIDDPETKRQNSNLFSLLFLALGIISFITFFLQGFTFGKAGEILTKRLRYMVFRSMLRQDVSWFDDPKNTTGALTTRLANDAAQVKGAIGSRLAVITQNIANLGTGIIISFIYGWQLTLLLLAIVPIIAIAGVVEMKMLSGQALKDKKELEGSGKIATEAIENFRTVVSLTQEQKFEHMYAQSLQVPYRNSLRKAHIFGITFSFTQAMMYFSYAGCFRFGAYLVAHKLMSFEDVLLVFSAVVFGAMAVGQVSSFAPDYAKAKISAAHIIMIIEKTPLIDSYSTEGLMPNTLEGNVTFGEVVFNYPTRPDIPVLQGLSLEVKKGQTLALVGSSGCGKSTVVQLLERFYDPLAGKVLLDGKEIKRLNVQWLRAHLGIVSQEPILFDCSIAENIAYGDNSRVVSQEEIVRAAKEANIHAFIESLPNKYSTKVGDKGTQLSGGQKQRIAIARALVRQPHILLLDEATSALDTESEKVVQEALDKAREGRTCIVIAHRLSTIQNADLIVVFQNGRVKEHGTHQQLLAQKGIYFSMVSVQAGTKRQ
Procedure, shortened: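 Vanadate-sensitive ABCB1 ATPase activity measured with the Pgp-Glo system as […], across 0–1 μM test compound. Points are means of at least three independent experiments.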

[21] = molecular target: T1, ATP-dependent translocase ABCB1; experiment: Induction of Vanadate-sensitive ABCB1 (unknown origin) assessed as ATPase activity by measuring concentration required for 50% maximal stimulation by Pgp-glo assay
Procedure, shortened: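 Vanadate-sensitive ABCB1 ATPase activity was measured with the Pgp-Glo system using […], across 0–1 μM test compound. Points are the mean of at least three independent experiments.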

T1 sequence (P08183 whole entry): as above

In the case of `COc1ccc2cc1Oc1ccc(cc1)C[C@H]1c3cc(c(OC)cc3CCN1C)Oc1c(OC)c(OC)c(OC)c3c1[C@H](C2)N(C)CC3` [HERNANDEZINE], the “inhibition (INH)” value [1] is reported as “Active”, the IC50 [2] is reported as 0.3 µM and the “inhibition (INH)” value ([2]; human, hek293) is reported as “Dose-dependent effect”. For the same molecule, the Ratio [3] was 16, the Ratio [4] was 8 and the Ratio [5] was 7. For the same molecule, the Ratio [6] was 547, the “inhibition (INH)” value [7] was “Active” and the Ratio [8] was 5. For the same molecule, the Ratio [9] was 9, the Ratio [10] was 31 and the Ratio [11] was 3. The Ratio [12] was 2, the Ratio [13] was 10 and the Ratio [14] was 196. The Ratio [15] was 433, the Activity (KB 3-1 [16]) was 4.4% and the Activity (KB-V1 [17]) was 4.7%. It also gave an Activity (KB-V1 [18]) of 1%, an Activity (KB 3-1 [19]) of 26.4% and an Activity (KB 3-1 [20]) of 5.1%. For the same molecule, the fold induction (ABCB1 (P-glycoprotein)) was 7, the Activity ([21]; human) was “Dose-dependent effect” and the EC50 ([21]; read-out: Activity) was 0.02 µM.
